Assay results: ChEMBL document CHEMBL1143257, “Structure-activity relationships of novel HIV-1 protease inhibitors containing the 3-amino-2-chlorobenzoyl-allophenylnorstatine structure” (Bioorg Med Chem, 2008)

What was measured:
[1] = system: Human immunodeficiency virus 1; experiment: Antiviral activity against HIV1 3B in presence of 50% human serum; assay type: functional, organism-based; settings: Human immunodeficiency virus 1, 3B
[2] = Metabolic stability in rat liver microsomes assessed as compound remaining at 5 uM in presence of 0.5 uM ritonavir by RP-HPLC; assay type: ADME, Microsome; settings: with ritonavir 0.5 uM, read-out: Stability
[3] = Metabolic stability in rat liver microsomes assessed as compound remaining at 5 uM in presence of 2.5 uM ritonavir by RP-HPLC; assay type: ADME, Microsome; settings: with ritonavir 2.5 uM, read-out: Stability
[4] = Metabolic stability in human liver microsomes assessed as compound remaining at 5 uM in presence of 2.5 uM ritonavir by RP-HPLC; assay type: ADME, Microsome; settings: with ritonavir 2.5 uM, read-out: Stability
[5] = system: Human immunodeficiency virus 1; experiment: Antiviral activity against HIV1 3B; assay type: functional, organism-based; settings: Human immunodeficiency virus 1, 3B
[6] = system: Human immunodeficiency virus 1; experiment: Antiviral activity against HIV1 mutant strain 3; assay type: functional, organism-based
[7] = Metabolic stability in dog liver microsomes assessed as compound remaining at 5 uM in presence of 2.5 uM ritonavir by RP-HPLC; assay type: ADME, Canis lupus familiaris, Microsome; settings: with ritonavir 2.5 uM, read-out: Stability
[8] = Metabolic stability in dog liver microsomes assessed as compound remaining at 5 uM by RP-HPLC; assay type: ADME, Canis lupus familiaris, Microsome; settings: read-out: Stability
Summary of the method: (§1)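 Test drug at 5 µM incubated with liver microsomes (0.5 mg/ml) plus cofactor (1 mM NADPH or 5 mM UDPGA) at 37 °C for 30 min. Residual drug measured by RP-HPLC. Values are the mean percent remaining of duplicates.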

[9] = system: Human immunodeficiency virus 1; experiment: Antiviral activity against HIV1 mutant strain 1; assay type: functional, organism-based
Summary of the method: (§2)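 PhenoSense phenotypic susceptibility assay on multi-drug-resistant clinical HIV-1 protease variant strains, run in parallel with a wild-type reference. EC50 read in µM. Fold change is mutant EC50 divided by wild-type EC50.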

[10] = Metabolic stability in human liver microsomes assessed as compound remaining at 5 uM by RP-HPLC; assay type: ADME, Microsome; settings: read-out: Stability; summary of the method: as §1
[11] = Metabolic stability in dog liver microsomes assessed as compound remaining at 5 uM in presence of 0.5 uM ritonavir by RP-HPLC; assay type: ADME, Canis lupus familiaris, Microsome; settings: with ritonavir 0.5 uM, read-out: Stability
[12] = system: Human immunodeficiency virus 1; experiment: Antiviral activity against HIV1 mutant strain 2; assay type: functional, organism-based
Summary of the method: (§3)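 PhenoSense phenotypic assay. Strain 2 protease carries L10I, G16A, K45V, F53L, I54V, K55N, D60E, L63P, A71V, I72K, V77I, V82F, I84V, L90M, I93L. EC50 in µM. Fold change is versus the wild-type EC50.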

[13] = system: Human immunodeficiency virus 1; experiment: Antiviral activity against HIV1 mutant strain 5; assay type: functional, organism-based
[14] = Metabolic stability in human liver microsomes assessed as compound remaining at 5 uM in presence of 0.5 uM ritonavir by RP-HPLC; assay type: ADME, Microsome; settings: with ritonavir 0.5 uM, read-out: Stability
[15] = system: Human immunodeficiency virus 1; experiment: Antiviral activity against wild type HIV1; assay type: functional, organism-based
[16] = system: Human immunodeficiency virus 1; experiment: Antiviral activity against HIV1 mutant strain 7; assay type: functional, organism-based
Summary of the method: (§4)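 PhenoSense phenotypic assay. Strain 7 protease mutations include T4A, L10I, K20R, L23I, L33F, E35D, M36I, K43T, M46L. EC50 in µM. Fold change is versus the wild-type EC50.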

[17] = Metabolic stability in rat liver microsomes assessed as compound remaining at 5 uM by RP-HPLC; assay type: ADME, Microsome; settings: read-out: Stability; summary of the method: as §1
[18] = system: Human immunodeficiency virus 1; experiment: Antiviral activity against HIV1 mutant strain 4; assay type: functional, organism-based
[19] = system: Human immunodeficiency virus 1; experiment: Antiviral activity against HIV1 mutant strain 6; assay type: functional, organism-based
[20] = Plasma clearance in Beagle dog at 15 mg/kg, iv; assay type: ADME, organism-based, Canis lupus familiaris; design: dose 15 mg/kg, route intravenous
[21] = system: Human immunodeficiency virus 1; experiment: Ratio of EC50 for HIV1 mutant strain 7 to EC50 for wild type HIV1; assay type: functional; summary of the method: as §4
[22] = system: Human immunodeficiency virus 1; experiment: Ratio of EC50 for HIV1 mutant strain 5 to EC50 for wild type HIV1; assay type: functional
[23] = Volume of distribution at steady state in Beagle dog at 15 mg/kg, iv; assay type: ADME, organism-based, Canis lupus familiaris; design: dose 15 mg/kg, route intravenous; settings: in vivo, read-out: Vdss
[24] = system: Human immunodeficiency virus 1; experiment: Ratio of EC50 for HIV1 mutant strain 1 to EC50 for wild type HIV1; assay type: functional; summary of the method: as §2
[25] = Cmax in Beagle dog at 15 mg/kg, po; assay type: ADME, organism-based, Canis lupus familiaris; design: dose 15 mg/kg, route oral; settings: in vivo
[26] = Tmax in Beagle dog at 15 mg/kg, po; assay type: ADME, organism-based, Canis lupus familiaris; design: dose 15 mg/kg, route oral; settings: in vivo
[27] = system: Human immunodeficiency virus 1; experiment: Ratio of EC50 for HIV1 mutant strain 6 to EC50 for wild type HIV1; assay type: functional
[28] = Metabolic stability in human liver microsomes assessed as compound remaining at 5 uM in presence of NADPH by RP-HPLC; assay type: ADME, Microsome; settings: read-out: Stability; summary of the method: as §1
[29] = system: Human immunodeficiency virus 1; experiment: Ratio of EC50 for HIV1 mutant strain 2 to EC50 for wild type HIV1; assay type: functional; summary of the method: as §3
[30] = system: Human immunodeficiency virus 1; experiment: Ratio of EC50 for HIV1 mutant strain 4 to EC50 for wild type HIV1; assay type: functional
[31] = Plasma concentration in Beagle dog at 15 mg/kg, po after 12 hrs; assay type: ADME, organism-based, Canis lupus familiaris; design: dose 15 mg/kg, route oral
[32] = system: Liver; experiment: Metabolic stability in dog liver microsomes assessed as compound remaining in presence of NADPH by RP-HPLC; assay type: ADME, Canis lupus familiaris, Microsome; summary of the method: as §1
[33] = AUC in Beagle dog at 15 mg/kg, po; assay type: ADME, organism-based, Canis lupus familiaris; design: dose 15 mg/kg, route oral; settings: plasma
[34] = target: Protease (Human immunodeficiency virus 1, UniProt Q9YQ12); experiment: Inhibition of HIV1 protease
[35] = system: Liver; experiment: Metabolic stability in dog liver microsomes assessed as compound remaining in presence of UDPGA by RP-HPLC; assay type: ADME, Canis lupus familiaris, Microsome; summary of the method: as §1
[36] = Metabolic stability in human liver microsomes assessed as compound remaining at 5 uM in presence of UDPGA by RP-HPLC; assay type: ADME, Microsome; settings: read-out: Stability; summary of the method: as §1
[37] = Oral bioavailability in Beagle dog at 15 mg/kg; assay type: ADME, organism-based, Canis lupus familiaris; settings: in vivo
[38] = system: Human immunodeficiency virus 1; experiment: Ratio of EC50 for HIV1 mutant strain 3 to EC50 for wild type HIV1; assay type: functional
[39] = Tmax in Beagle dog at 15 mg/kg, po co-administered with 7.5 mg/kg of ritonavir, po; assay type: ADME, organism-based, Canis lupus familiaris; settings: in vivo
[40] = Plasma concentration in Beagle dog at 15 mg/kg, po after 12 hrs co-administered with 7.5 mg/kg of ritonavir, po; assay type: ADME, organism-based, Canis lupus familiaris
[41] = Cmax in Beagle dog at 15 mg/kg, po co-administered with 7.5 mg/kg of ritonavir, po; assay type: ADME, organism-based, Canis lupus familiaris; design: dose 15 mg/kg, route oral; settings: in vivo
[42] = AUC in Beagle dog at 15 mg/kg, po co-administered with 7.5 mg/kg of ritonavir, po; assay type: ADME, organism-based, Canis lupus familiaris; settings: plasma
[43] = system: Human immunodeficiency virus 1; experiment: Antiviral activity against multidrug resistant HIV1; assay type: functional, organism-based; summary of the method: as §2

Sequence of Protease (Q9YQ12 whole entry): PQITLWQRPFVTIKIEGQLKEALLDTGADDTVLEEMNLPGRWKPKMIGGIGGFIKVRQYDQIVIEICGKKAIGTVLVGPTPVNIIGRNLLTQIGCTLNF

## Cc1cccc(C)c1OCC(=O)N[C@@H](Cc1ccccc1)[C@@H](O)C[C@H](Cc1ccccc1)NC(=O)[C@H](C(C)C)N1CCCNC1=O [LOPINAVIR]
[1]
  EC50: 8 nM
[2]
  remaining at 5 µM: 83%
[3]
  remaining at 5 µM: > 95%
[4]
  remaining at 5 µM: > 95%
[5]
  EC50: 8 nM
[6]
  EC50: 657 nM
[7]
  remaining at 5 µM: > 95%
[8]
  remaining at 5 µM: 16%
[9]
  EC50: 214 nM
[10]
  remaining at 5 µM: 10%
[11]
  remaining at 5 µM: 83%
[12]
  EC50: 251 nM
[13]
  EC50: 807 nM
[14]
  remaining at 5 µM: > 95%
[15]
  EC50: 3.7 nM
[16]
  EC50: 212 nM
[17]
  remaining at 5 µM: 11%
[18]
  EC50: 66 nM
[19]
  EC50: 411 nM

## COC(=O)N[C@H](C(=O)N[C@@H](Cc1ccccc1)[C@@H](O)CN(Cc1ccc(-c2ccccn2)cc1)NC(=O)[C@@H](NC(=O)OC)C(C)(C)C)C(C)(C)C [ATAZANAVIR]
[20]
  clearance: 26.7 mL/min/kg
[1]
  EC50: 9 nM
[21]
  Ratio EC50: 50
[22]
  Ratio EC50: 180
[23]
  Vd: 2 L/kg
[24]
  Ratio EC50: 62
[25]
  Cmax: 4200 nM
[26]
  Tmax: 0.5 h
[5]
  EC50: < 4 nM
[27]
  Ratio EC50: 90
[28]
  remaining at 5 µM: 83%
[6]
  EC50: 23 nM
[29]
  Ratio EC50: 32
[30]
  Ratio EC50: 64
[31]
  concentration at 12 h: 50 nM
[32]
  Stability: 83%
[9]
  EC50: 92 nM
[33]
  AUC: 15 µM·h
[34]
  Ki: 0.05 nM
[12]
  EC50: 48 nM
[35]
  Stability: > 95%
[13]
  EC50: 266 nM
[15]
  EC50: 1.5 nM
[36]
  remaining at 5 µM: > 95%
[37]
  bioavailability: 102%
[16]
  EC50: 74 nM
[38]
  Ratio EC50: 16
[18]
  EC50: 95 nM
[19]
  EC50: 134 nM

## COc1cccc(C[C@H](NC(=O)c2cccc(N)c2Cl)[C@H](O)C(=O)N2CSC(C)(C)[C@H]2C(=O)NCc2c(C)cccc2C)c1
[20]
  clearance: 18.3 mL/min/kg
[1]
  EC50: 6 nM
[21]
  Ratio EC50: 7
[22]
  Ratio EC50: 38
[2]
  remaining at 5 µM: 41%
[39]
  Tmax: 3 h
[3]
  remaining at 5 µM: 55%
[23]
  Vd: 1.3 L/kg
[4]
  remaining at 5 µM: > 95%
[24]
  Ratio EC50: 27
[25]
  Cmax: 2800 nM
[26]
  Tmax: 2 h
[40]
  concentration at 12 h: 2950 nM
[5]
  EC50: 4 nM
[41]
  Cmax: 5300 nM
[27]
  Ratio EC50: 17
[28]
  remaining at 5 µM: 64%
[6]
  EC50: 122 nM
[29]
  Ratio EC50: 19
[7]
  remaining at 5 µM: > 95%
[30]
  Ratio EC50: 4
[31]
  concentration at 12 h: 130 nM
[32]
  Stability: 47%
[8]
  remaining at 5 µM: 36%
[42]
  AUC: 52.8 µM·h
[9]
  EC50: 150 nM
[33]
  AUC: 15.6 µM·h
[34]
  Ki: 0.134 nM
[10]
  remaining at 5 µM: 49%
[11]
  remaining at 5 µM: 90%
[12]
  EC50: 106 nM
[35]
  Stability: > 95%
[13]
  EC50: 214 nM
[14]
  remaining at 5 µM: 93%
[15]
  EC50: 5.6 nM
[43]
  IC50: 22 nM
[36]
  remaining at 5 µM: > 95%
[37]
  bioavailability: 71%
[16]
  EC50: 42 nM
[38]
  Ratio EC50: 22
[17]
  remaining at 5 µM: 21%
[18]
  EC50: 22 nM
[19]
  EC50: 96 nM

## Cc1ccccc1CNC(=O)[C@H]1N(C(=O)[C@@H](O)[C@H](Cc2ccccc2)NC(=O)c2cccc(O)c2C)CSC1(C)C
[20]
  clearance: 15 mL/min/kg
[1]
  EC50: 52 nM
[2]
  remaining at 5 µM: 16%
[3]
  remaining at 5 µM: 31%
[23]
  Vd: 1.6 L/kg
[4]
  remaining at 5 µM: 59%
[25]
  Cmax: 3100 nM
[26]
  Tmax: 0.5 h
[5]
  EC50: 26 nM
[28]
  remaining at 5 µM: 27%
[7]
  remaining at 5 µM: 93%
[31]
  concentration at 12 h: 30 nM
[32]
  Stability: 49%
[8]
  remaining at 5 µM: 46%
[33]
  AUC: 6.5 µM·h
[34]
  Ki: 0.035 nM
[10]
  remaining at 5 µM: 13%
[11]
  remaining at 5 µM: 92%
[35]
  Stability: 91%
[14]
  remaining at 5 µM: 56%
[36]
  remaining at 5 µM: 55%
[37]
  bioavailability: 25%
[17]
  remaining at 5 µM: 12%
